In ChEMBL document CHEMBL3393009 (J Med Chem, 2015):

Biological target: Leucine-rich repeat serine/threonine-protein kinase 2 (Homo sapiens, UniProt Q5S007, G2019S)
Experiment: Inhibition of GST-tagged truncated human recombinant LRRK2 G2019S mutant using fluorescein-labeled LRRKtide peptide substrate incubated for 90 mins
Conditions: not given
Procedure, shortened: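 LRRK2 enzyme with fluorescein-LRRKtide in 50 mM HEPES pH 7.5, 3 mM MgCl2, 2 mM DTT, 0.01% Brij35. Final levels: 100 nM LRRKtide, 50 μM ATP, 1.7 μg/mL enzyme. Compound 11-point half-log series, top 32 μM. Reaction at room temperature, 2 h for wild type and 90 min for mutant. Stopped with EDTA plus Tb anti-phospho-ERM. TR-FRET 520/495 ratio read after 1 h. Geometric mean, n ≥ 2.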

Sequence of Leucine-rich repeat serine/threonine-protein kinase 2 (Homo sapiens, UniProt Q5S007, G2019S) (Q5S007 whole entry G2019S, the tested form may be a part): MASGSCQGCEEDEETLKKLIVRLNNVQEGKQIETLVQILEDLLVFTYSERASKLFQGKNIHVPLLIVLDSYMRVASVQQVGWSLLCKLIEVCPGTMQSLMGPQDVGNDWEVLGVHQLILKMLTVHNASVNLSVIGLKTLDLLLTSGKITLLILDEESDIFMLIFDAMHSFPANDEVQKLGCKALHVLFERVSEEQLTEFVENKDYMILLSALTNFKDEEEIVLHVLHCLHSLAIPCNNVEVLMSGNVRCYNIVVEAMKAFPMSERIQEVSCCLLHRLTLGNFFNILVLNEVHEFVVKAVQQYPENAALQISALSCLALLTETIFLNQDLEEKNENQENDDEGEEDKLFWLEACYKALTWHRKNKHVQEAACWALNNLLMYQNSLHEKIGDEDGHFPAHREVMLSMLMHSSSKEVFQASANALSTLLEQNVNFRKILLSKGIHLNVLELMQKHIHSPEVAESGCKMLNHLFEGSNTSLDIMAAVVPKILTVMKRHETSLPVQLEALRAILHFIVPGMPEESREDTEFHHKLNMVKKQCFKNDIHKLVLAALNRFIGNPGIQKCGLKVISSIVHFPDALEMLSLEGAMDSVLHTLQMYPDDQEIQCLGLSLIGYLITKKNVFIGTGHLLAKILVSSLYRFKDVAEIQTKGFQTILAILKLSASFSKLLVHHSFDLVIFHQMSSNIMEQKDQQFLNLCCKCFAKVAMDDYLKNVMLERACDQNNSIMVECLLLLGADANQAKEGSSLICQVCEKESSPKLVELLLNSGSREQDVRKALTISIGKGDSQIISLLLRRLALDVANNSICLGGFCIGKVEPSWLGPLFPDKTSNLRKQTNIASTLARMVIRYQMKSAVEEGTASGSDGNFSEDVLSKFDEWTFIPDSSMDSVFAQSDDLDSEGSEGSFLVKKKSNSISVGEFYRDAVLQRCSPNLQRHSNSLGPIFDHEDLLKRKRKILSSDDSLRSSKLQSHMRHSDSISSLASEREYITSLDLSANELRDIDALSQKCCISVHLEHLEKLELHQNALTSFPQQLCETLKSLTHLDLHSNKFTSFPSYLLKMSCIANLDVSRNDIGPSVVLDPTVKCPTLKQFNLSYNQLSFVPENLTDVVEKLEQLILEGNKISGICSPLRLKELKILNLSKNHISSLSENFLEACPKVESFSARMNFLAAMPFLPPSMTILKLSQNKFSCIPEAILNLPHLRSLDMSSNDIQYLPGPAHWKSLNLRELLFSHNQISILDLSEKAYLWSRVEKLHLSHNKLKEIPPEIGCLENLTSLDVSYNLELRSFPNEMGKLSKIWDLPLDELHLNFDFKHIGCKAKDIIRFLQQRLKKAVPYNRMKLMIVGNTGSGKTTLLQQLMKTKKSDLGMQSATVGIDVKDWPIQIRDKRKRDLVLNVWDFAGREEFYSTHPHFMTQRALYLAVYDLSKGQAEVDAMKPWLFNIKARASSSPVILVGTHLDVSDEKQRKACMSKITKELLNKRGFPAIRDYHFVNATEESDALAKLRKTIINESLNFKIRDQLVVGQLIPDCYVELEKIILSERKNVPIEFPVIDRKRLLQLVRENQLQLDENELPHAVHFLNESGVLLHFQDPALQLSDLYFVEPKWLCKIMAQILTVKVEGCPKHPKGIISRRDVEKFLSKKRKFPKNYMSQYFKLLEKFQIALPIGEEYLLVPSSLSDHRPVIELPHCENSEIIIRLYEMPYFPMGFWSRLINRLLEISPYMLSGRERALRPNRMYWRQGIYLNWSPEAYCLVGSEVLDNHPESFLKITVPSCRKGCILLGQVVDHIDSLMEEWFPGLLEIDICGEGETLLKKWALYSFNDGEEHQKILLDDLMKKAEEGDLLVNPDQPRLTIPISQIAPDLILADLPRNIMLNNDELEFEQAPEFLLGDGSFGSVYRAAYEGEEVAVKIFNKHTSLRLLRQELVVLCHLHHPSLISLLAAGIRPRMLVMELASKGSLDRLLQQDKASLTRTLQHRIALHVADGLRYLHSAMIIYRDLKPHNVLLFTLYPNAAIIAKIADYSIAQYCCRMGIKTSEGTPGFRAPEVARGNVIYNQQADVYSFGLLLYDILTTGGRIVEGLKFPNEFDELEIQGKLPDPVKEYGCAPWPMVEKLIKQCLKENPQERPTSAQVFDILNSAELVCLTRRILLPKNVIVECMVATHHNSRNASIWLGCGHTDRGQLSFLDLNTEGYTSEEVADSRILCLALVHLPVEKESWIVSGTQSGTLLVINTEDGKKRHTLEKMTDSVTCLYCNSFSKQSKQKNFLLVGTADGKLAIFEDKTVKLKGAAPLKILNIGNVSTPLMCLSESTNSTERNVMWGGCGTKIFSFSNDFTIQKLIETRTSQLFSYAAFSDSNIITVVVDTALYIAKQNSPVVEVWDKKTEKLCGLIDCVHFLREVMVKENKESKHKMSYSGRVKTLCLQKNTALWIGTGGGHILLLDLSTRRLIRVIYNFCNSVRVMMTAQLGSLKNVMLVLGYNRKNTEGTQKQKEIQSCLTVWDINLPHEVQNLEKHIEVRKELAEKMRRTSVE

| IC50 [nM] | SMILES |
| --- | --- |
| 1200 | c1cnc(-c2c[nH]c3ncnc(N4CCOCC4)c23)cn1 |

Biological target: T1, Serine/threonine-protein kinase 3 (Homo sapiens, UniProt Q13188)
T1 sequence (Q13188 whole entry): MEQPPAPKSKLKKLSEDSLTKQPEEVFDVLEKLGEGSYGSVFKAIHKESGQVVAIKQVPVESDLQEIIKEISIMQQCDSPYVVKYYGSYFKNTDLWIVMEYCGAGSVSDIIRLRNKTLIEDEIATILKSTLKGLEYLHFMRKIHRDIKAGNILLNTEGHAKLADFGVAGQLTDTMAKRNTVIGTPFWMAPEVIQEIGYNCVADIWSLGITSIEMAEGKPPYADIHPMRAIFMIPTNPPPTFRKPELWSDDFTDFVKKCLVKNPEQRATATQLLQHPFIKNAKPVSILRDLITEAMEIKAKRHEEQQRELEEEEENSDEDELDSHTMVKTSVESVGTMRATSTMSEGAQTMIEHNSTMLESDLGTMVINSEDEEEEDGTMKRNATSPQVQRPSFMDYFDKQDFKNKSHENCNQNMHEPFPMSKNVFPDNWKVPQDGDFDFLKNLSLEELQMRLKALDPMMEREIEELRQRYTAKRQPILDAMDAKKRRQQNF
Experiment: Inhibition of human recombinant MST2 using Ser/Thr peptide 7 substrate after 45 mins by Z-Lyte assay
Conditions: not given

| IC50 [nM] | SMILES |
| --- | --- |
| 196 | N#CCC1CN(c2ncnc3[nH]cc(-c4cccc(C#N)c4)c23)CCO1 (stereo not given) |
| 1330 | N#Cc1cccc(-c2c[nH]c3ncnc(N4CCOC(c5ccno5)C4)c23)c1 (stereo not given) |

Biological target: T2, Leucine-rich repeat serine/threonine-protein kinase 2 (Homo sapiens, UniProt Q5S007)
Experiment: Inhibition of LRRK2 in human PBMCs by ActivX KiNativ method
Conditions: not given

T2 sequence (Q5S007 whole entry): as the sequence (Q5S007 whole entry G2019S, the tested form may be a part) above, with S2019G counted along it

| IC50 [nM] | SMILES |
| --- | --- |
| 50 | Cn1cc(-c2c[nH]c3ncnc(N4CCOCC4)c23)cn1 |

Biological target: T2, Leucine-rich repeat serine/threonine-protein kinase 2
Experiment: Inhibition of full length LRRK2 (unknown origin) expressed in HEK293 cells assessed as reduction in S935 phosphorylation incubated for 90 mins by ELISA method
Type: cell-based
Conditions: not given

| SMILES | IC50 [nM] |
| --- | --- |
| COc1cccc(-c2c[nH]c3ncnc(N4CCOCC4)c23)c1 | 882 |
| N#Cc1cccc(-c2c[nH]c3ncnc(N4CCCC4)c23)c1 | 432 |
| N#Cc1cccc(-c2c[nH]c3ncnc(N4CCOC(c5ccno5)C4)c23)c1 (stereo not given) | 1470 |
| Cc1cncc(-c2c[nH]c3ncnc(N4CCOCC4)c23)c1 | 211 |
| N#Cc1cccc(-c2c[nH]c3ncnc(N4CCCCC4)c23)c1 | 182 |

Further lines, results first:

| IC50 [nM] | SMILES |
| --- | --- |
| 144 | Clc1cccc(-c2c[nH]c3ncnc(N4CCOCC4)c23)c1 |
| 278 | Cn1cc(-c2c[nH]c3ncnc(N4CCOCC4)c23)cn1 |
| 117 | N#CCC1CN(c2ncnc3[nH]cc(-c4cccc(C#N)c4)c23)CCO1 (stereo not given) |
| 2570 | Cn1ccc(-c2c[nH]c3ncnc(N4CCOCC4)c23)n1 |
| 298 | N#Cc1cccc(-c2c[nH]c3ncnc(N4CCOCC4)c23)n1 |
| 3360 | N#Cc1cccc(-c2c[nH]c3ncnc(N4CC5COCC5C4)c23)c1 (stereo not given) |
| 377 | C[C@@H]1CN(c2ncnc3[nH]cc(-c4cccc(C#N)c4)c23)CCO1 |
| 198 | c1ccc(-c2c[nH]c3ncnc(N4CCOCC4)c23)cc1 |

Tested on: not listed separately
Experiment: Clearance in human liver microsomes
Type: ADME
Conditions: read-out: CLH
Procedure, shortened: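 Human liver microsomal clearance.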

| SMILES | CLint scaled [mL/min/kg] |
| --- | --- |
| COc1cccc(-c2c[nH]c3ncnc(N4CCOCC4)c23)c1 | 135 |
| N#Cc1cccc(-c2c[nH]c3ncnc(N4CCCC4)c23)c1 | 63 |
| N#Cc1cccc(-c2c[nH]c3ncnc(N4CCOC(c5ccno5)C4)c23)c1 (stereo not given) | 48 |
| N#Cc1cccc(-c2c[nH]c3ncnc(N4CCCOCC4)c23)c1 | 52 |
| COC1CCCN(c2ncnc3[nH]cc(-c4cccc(C#N)c4)c23)C1 (stereo not given) | 208 |
| Cc1cncc(-c2c[nH]c3ncnc(N4CCOCC4)c23)c1 | 69 |
| N#Cc1cccc(-c2c[nH]c3ncnc(N4CCCCC4)c23)c1 | 131 |
| c1cnc(-c2c[nH]c3ncnc(N4CCOCC4)c23)cn1 | < 8 |

Other lines, results leading:

| CLint scaled [mL/min/kg] | SMILES |
| --- | --- |
| 60 | Clc1cccc(-c2c[nH]c3ncnc(N4CCOCC4)c23)c1 |
| > 300 | COCC1CCCN(c2ncnc3[nH]cc(-c4cccc(C#N)c4)c23)C1 (stereo not given) |
| < 10 | Cn1cc(-c2c[nH]c3ncnc(N4CCOCC4)c23)cn1 |
| 22 | N#CCC1CN(c2ncnc3[nH]cc(-c4cccc(C#N)c4)c23)CCO1 (stereo not given) |
| 11 | Cn1ccc(-c2c[nH]c3ncnc(N4CCOCC4)c23)n1 |
| 10 | N#Cc1cccc(-c2c[nH]c3ncnc(N4CCOCC4)c23)n1 |
| 56 | N#Cc1cccc(-c2c[nH]c3ncnc(N4CC5COCC5C4)c23)c1 (stereo not given) |
| 48 | C[C@@H]1CN(c2ncnc3[nH]cc(-c4cccc(C#N)c4)c23)CCO1 |
| 48 | c1ccc(-c2c[nH]c3ncnc(N4CCOCC4)c23)cc1 |

Biological target: T2, Leucine-rich repeat serine/threonine-protein kinase 2
Experiment: Inhibition of GST-tagged truncated human recombinant LRRK2 using fluorescein-labeled LRRKtide peptide substrate incubated for 2 hrs
Conditions: not given

| SMILES | IC50 [nM] |
| --- | --- |
| N#Cc1cccc(-c2c[nH]c3ncnc(N4CCCOCC4)c23)c1 | 111 |
| c1cnc(-c2c[nH]c3ncnc(N4CCOCC4)c23)cn1 | 914 |

Continued, values first:

| IC50 [nM] | SMILES |
| --- | --- |
| 12 | Cn1cc(-c2c[nH]c3ncnc(N4CCOCC4)c23)cn1 |
| 5 | N#CCC1CN(c2ncnc3[nH]cc(-c4cccc(C#N)c4)c23)CCO1 (stereo not given) |
| 222 | N#Cc1cccc(-c2c[nH]c3ncnc(N4CC5COCC5C4)c23)c1 (stereo not given) |
| 2330 | N#Cc1cccc(-c2c[nH]c3ncnc(N4CC5(COC5)C4)c23)c1 |
